# Measurements as given in ChEMBL document CHEMBL1137660, “Molecular and biochemical characterization of the chromosome-encoded class A beta-lactamase BCL-1 from Bacillus clausii” (Antimicrob Agents Chemother, 2007).
# Experiments:
# [1] = molecular target: T1, Beta-lactamase (Bacillus clausii) (UniProt A8RR46); assay: Induction of Bacillus clausii ATCC 21537 beta-lactamase BCL1 activity expressed in Escherichia coli BL21 (DE3) assessed as specific activity per mg of protein at 5 ug/ml; conditions: Shouchella clausii
# T1 sequence (whole entry): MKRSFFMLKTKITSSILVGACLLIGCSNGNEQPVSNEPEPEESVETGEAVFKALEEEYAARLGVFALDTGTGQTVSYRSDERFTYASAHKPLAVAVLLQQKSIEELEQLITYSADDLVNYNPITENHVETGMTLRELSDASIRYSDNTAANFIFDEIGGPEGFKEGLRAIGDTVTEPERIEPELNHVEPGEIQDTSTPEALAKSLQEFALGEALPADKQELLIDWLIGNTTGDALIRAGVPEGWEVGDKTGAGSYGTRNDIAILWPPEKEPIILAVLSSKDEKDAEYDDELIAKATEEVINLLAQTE
# Procedure, shortened: (§1)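 Induction in B. clausii NR and ATCC 21537 cultures using cefoxitin at 1 to 5 μg/ml as inducer. β-Lactamase activity of extracts read with 100 μM penicillin G as substrate and expressed per mg protein.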
# [2] = molecular target: T1, Beta-lactamase (Bacillus clausii); assay: Induction of Bacillus clausii NR beta-lactamase BCL1 activity expressed in Escherichia coli BL21 (DE3) assessed as specific activity per mg of protein at 5 ug/ml; conditions: Shouchella clausii; procedure, shortened: as §1
# [3] = Ratio of Kcat to Km for Bacillus clausii NR beta-lactamase BCL1 to ratio of Kcat/Km for Bacillus anthracis beta-lactamase Bla1
# [4] = Ratio of Kcat for Bacillus cereus beta-lactamase BcI to Kcat for Bacillus clausii NR beta-lactamase BCL1
# [5] = Ratio of Kcat for Bacillus clausii NR beta-lactamase BCL1 to Kcat for Bacillus cereus beta lactamase BcI
# [6] = molecular target: T1, Beta-lactamase (Bacillus clausii); assay: Activity of Bacillus clausii NR beta-lactamase BCL1 expressed in Escherichia coli BL21 (DE3) assessed as specific activity per mg of protein at 100 uM; conditions: Shouchella clausii
# Procedure, shortened: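 Enzyme from E. coli BL21(DE3)(pET-BCL-1), induced with 0.4 mM IPTG at 37°C for 5 h in TS broth with amoxicillin and kanamycin. Cells were sonicated. Enzyme purified by S-Sepharose (50 mM phosphate, pH 6.5) then Q-Sepharose (20 mM Tris-HCl, pH 9; 0–1 M NaCl gradient). Protein by DC assay. Activity read with 100 μM cephalothin as substrate.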
Compound,fold change (FC) [3],fold change (FC) [5],other results
CO[C@@]1(NC(=O)Cc2cccs2)C(=O)N2C(C(=O)O)=C(COC(N)=O)CS[C@@H]21,,,Activity [1]: 500 U; Activity [2]: 500 U
CCN1CCN(C(=O)N[C@@H](C(=O)N[C@@H]2C(=O)N3[C@@H]2SC(C)(C)[C@@H]3C(=O)O)c2ccccc2)C(=O)C1=O,10,,
CC1(C)S[C@@H]2[C@H](NC(=O)Cc3ccccc3)C(=O)N2[C@H]1C(=O)O,10,,Ratio [4]: 200
O=C(Cc1cccs1)N[C@@H]1C(=O)N2C(C(=O)[O-])=C(C[n+]3ccccc3)CS[C@H]12,2,,
CO/N=C(\C(=O)N[C@@H]1C(=O)N2C(C(=O)O)=C(COC(N)=O)CS[C@H]12)c1ccco1,,100,
CC(=O)OCC1=C(C(=O)O)N2C(=O)[C@@H](NC(=O)Cc3cccs3)[C@H]2SC1,,100,Activity [6]: 35 U
CO/N=C(\C(=O)N[C@@H]1C(=O)N2C(C(=O)[O-])=C(C[n+]3cccc4c3CCC4)CS[C@H]12)c1csc(N)n1,,500,
CC1(C)S[C@@H]2[C@H](NC(=O)[C@H](N)c3ccc(O)cc3)C(=O)N2[C@H]1C(=O)O,10,,
CO/N=C(\C(=O)N[C@@H]1C(=O)N2C(C(=O)O)=C(COC(C)=O)CS[C@H]12)c1csc(N)n1,,100,
CC1(C)S[C@@H]2[C@H](NC(=O)[C@H](C(=O)O)c3ccsc3)C(=O)N2[C@H]1C(=O)O,10,,
